Source: ChEMBL document CHEMBL3091335, “Design and synthesis of potent and selective P2X₃ receptor antagonists derived from PPADS as potential pain modulators” (Eur J Med Chem, 2013)
pIC50: −log10 of the molar value. Calls of active or inactive are those of the source. The rule behind the calls is not given here.

Experiments:
[1] = target: T1, P2X purinoceptor 7 (Homo sapiens) (UniProt Q99572); experiment: Antagonist activity at human P2X7 receptor expressed in HEK293 cells assessed as inhibition of BzATP-induced accumulation of ethidium+ at 10 uM after 120 mins by fluorescence assay relative to control; format: cell-based
T1 sequence (whole entry): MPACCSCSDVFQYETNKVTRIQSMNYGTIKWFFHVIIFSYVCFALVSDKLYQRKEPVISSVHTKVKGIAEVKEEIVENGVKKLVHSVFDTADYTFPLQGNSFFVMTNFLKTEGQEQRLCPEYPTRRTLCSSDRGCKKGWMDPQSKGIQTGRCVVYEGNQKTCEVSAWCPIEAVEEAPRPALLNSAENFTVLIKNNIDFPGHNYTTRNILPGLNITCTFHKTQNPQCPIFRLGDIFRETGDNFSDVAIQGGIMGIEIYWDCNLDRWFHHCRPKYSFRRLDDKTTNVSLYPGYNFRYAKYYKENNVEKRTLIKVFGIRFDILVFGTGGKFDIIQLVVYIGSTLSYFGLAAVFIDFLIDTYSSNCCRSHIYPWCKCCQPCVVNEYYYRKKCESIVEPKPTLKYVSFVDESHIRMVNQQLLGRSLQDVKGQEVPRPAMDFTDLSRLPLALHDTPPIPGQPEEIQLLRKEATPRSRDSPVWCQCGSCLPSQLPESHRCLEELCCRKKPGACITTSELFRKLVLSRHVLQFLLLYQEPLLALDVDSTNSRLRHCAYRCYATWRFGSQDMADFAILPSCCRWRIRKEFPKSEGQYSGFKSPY
In short: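 HEK293 cells expressing hP2X7 were grown in DMEM with 10% FBS at 37 °C under 5% CO2, harvested with trypsin/EDTA and resuspended at 2.5 × 10⁶ cells/mL in KCl/glucose/EDTA/HEPES buffer (pH 7.4) with ethidium bromide. Cells were plated at 2 × 10⁵ cells/well with BzATP and incubated at 37 °C for 120 min. Fluorescence was read at ex 530/em 590 nm; mean ± SEM, n≥3.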

[2] = target: T2, P2X purinoceptor 3 (Homo sapiens, UniProt P56373); experiment: Antagonist activity at recombinant human P2X3 receptor expressed in Xenopus oocytes assessed as inhibition of ATP-induced ion current preincubated for 20 mins followed by ATP addition by two-electrode voltage clamp assay; format: cell-based
T2 sequence (P56373 whole entry): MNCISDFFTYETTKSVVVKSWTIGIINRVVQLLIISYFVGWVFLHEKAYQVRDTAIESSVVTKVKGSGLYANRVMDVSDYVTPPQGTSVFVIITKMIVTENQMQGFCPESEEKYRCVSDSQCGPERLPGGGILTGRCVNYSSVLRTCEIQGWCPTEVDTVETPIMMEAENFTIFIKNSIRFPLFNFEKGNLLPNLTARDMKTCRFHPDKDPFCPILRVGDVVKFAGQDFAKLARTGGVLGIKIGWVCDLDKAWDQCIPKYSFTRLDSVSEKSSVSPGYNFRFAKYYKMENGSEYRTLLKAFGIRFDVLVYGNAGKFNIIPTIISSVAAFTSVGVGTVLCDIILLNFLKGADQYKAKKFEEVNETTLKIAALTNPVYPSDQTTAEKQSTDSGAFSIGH
In short: (§1)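 Defolliculated Xenopus oocytes were injected with mP2X1 or hP2X3 cRNA (40 nL), held 24 h at 18 °C in Barth's solution, then stored at 4 °C for up to 12 days. Two-electrode voltage clamp was run at Vh −70 mV in HEPES/BaCl2 buffer at pH 7.5. ATP was superfused for 60–120 s with 20 min washout. Currents were normalized to the ATP response, giving % inhibition or IC50 from inhibition curves; mean ± SEM, n≥3.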

[3] = target: T3, P2X purinoceptor 1 (Mus musculus) (UniProt P51576); experiment: Antagonist activity at recombinant mouse P2X1 receptor expressed in Xenopus oocytes assessed as inhibition of ATP-induced ion current at 10 uM preincubated for 20 mins followed by ATP addition by two-electrode voltage clamp assay relative to control; format: cell-based; in short: as §1
T3 sequence (whole entry): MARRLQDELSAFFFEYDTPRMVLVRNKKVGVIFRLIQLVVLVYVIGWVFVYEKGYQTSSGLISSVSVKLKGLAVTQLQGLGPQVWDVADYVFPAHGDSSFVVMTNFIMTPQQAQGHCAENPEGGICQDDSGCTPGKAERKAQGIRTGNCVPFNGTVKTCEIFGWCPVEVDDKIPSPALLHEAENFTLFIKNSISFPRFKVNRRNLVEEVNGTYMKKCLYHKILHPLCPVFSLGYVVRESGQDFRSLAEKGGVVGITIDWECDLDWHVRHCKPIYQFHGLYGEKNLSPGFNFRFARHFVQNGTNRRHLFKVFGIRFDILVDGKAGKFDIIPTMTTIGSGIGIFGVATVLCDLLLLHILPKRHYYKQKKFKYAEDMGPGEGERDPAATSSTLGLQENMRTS

[4] = target: T4, P2X purinoceptor 3 (Homo sapiens) (UniProt P56373); experiment: Antagonist activity at recombinant human P2X3 receptor expressed in Xenopus oocytes assessed as inhibition of ATP-induced ion current at 10 uM preincubated for 20 mins followed by ATP addition by two-electrode voltage clamp assay relative to control; format: cell-based; in short: as §1
T4 sequence (whole entry): T2 sequence (P56373 whole entry)

[5] = target: T5, P2X purinoceptor 1 (Mus musculus, UniProt P51576); experiment: Antagonist activity at recombinant mouse P2X1 receptor expressed in Xenopus oocytes assessed as inhibition of ATP-induced ion current preincubated for 20 mins followed by ATP addition by two-electrode voltage clamp assay; format: cell-based; in short: as §1
T5 sequence (P51576 whole entry): T3 sequence (whole entry)

[6] = Antinociceptive activity in rat spinal dorsal horn assessed as inhibition of electrically-stimulated long term potentiation at 20 uM by Di-4-ANEPPS dye-based assay relative to control; format: functional; conditions: Dorsal horn of spinal cord
In short: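 Ex vivo rat spinal cord slices (0.5 mm) loaded with voltage-sensitive dye Di-4-ANEPPS; optical signal in dorsal horn monitored before and after LTP induction by 2 Hz electrical stimulation (0.5 msec pulse) for 2 min. Expressed as % inhibition of LTP with compound treatment; means ± SD of 4 samples; pregabalin positive control.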

[7] = target: T4, P2X purinoceptor 3 (Homo sapiens); experiment: Antagonist activity at recombinant human P2X3 receptor expressed in Xenopus oocytes assessed as inhibition of ATP-induced ion current at 100 nM preincubated for 15 mins followed by ATP addition by two-electrode voltage clamp assay relative to control; format: cell-based
[8] = target: T6, P2X2/P2X3 receptor (Rattus norvegicus) (UniProt P49653+P49654); experiment: Antagonist activity at recombinant rat P2X2/3 receptor expressed in Xenopus oocytes assessed as inhibition of ATP-induced ion current at 1 uM preincubated for 15 mins followed by ATP addition by two-electrode voltage clamp assay relative to control; format: cell-based
[9] = target: T4, P2X purinoceptor 3 (Homo sapiens); experiment: Antagonist activity at recombinant human P2X3 receptor expressed in Xenopus oocytes assessed as inhibition of ATP-induced ion current at 1 uM preincubated for 15 mins followed by ATP addition by two-electrode voltage clamp assay relative to control; format: cell-based
[10] = target: T6, P2X2/P2X3 receptor (Rattus norvegicus); experiment: Antagonist activity at recombinant rat P2X2/3 receptor expressed in Xenopus oocytes assessed as inhibition of ATP-induced ion current at 100 nM preincubated for 15 mins followed by ATP addition by two-electrode voltage clamp assay relative to control; format: cell-based
[11] = target: T5, P2X purinoceptor 1; experiment: Antagonist activity at mouse P2X1 receptor

Cc1nc(Cc2cccc(Oc3ccccc3)c2)c(/C=C/C(=O)O)c(C(=O)O)c1O
inhibition [1]: inactive | pIC50 [2]: 6.42 | inhibition [3]: 33.7%

Cc1nc(Cc2cccc3ccccc23)c(CCC(=O)O)c(C=O)c1O
inhibition [1]: 43.4% | pIC50 [2]: 6.20

COc1ccccc1CCc1nc(C)c(O)c(C(=O)O)c1C(=O)O
inhibition [4]: 34.5% | inhibition [1]: inactive | inhibition [3]: 49.8%

COc1ccc(CCc2nc(C)c(O)c(C(=O)O)c2C(=O)O)cc1
inhibition [1]: inactive | pIC50 [2]: 6.34 | pIC50 [5]: 6.35

CC(=O)c1c(O)c(C)nc(Cc2ccccc2)c1C(=O)O
inhibition [4]: 18.3% | inhibition [1]: inactive | inhibition [3]: 44.2%

Cc1nc(/C=C/c2ccccc2)c(C(=O)O)c(C(=O)O)c1O
inhibition [1]: inactive | pIC50 [2]: 6.04 | pIC50 [5]: 6.11

Cc1nc(NC(=O)c2ccccc2)c(C(=O)O)c(C(=O)O)c1O
inhibition [1]: inactive | pIC50 [2]: 6.14

Cc1nc(Cc2cccc3ccccc23)c(/C=C/C(=O)O)c(C=O)c1O
inhibition [1]: 48.4% | pIC50 [2]: 6.84 | inhibition [3]: 22%

Cc1nc(Cc2ccc(Oc3ccccc3)cc2)c(C(=O)O)c(C(=O)O)c1O
inhibition [1]: inactive | pIC50 [2]: 5.98 | inhibition [3]: 40%

Cc1nc(Cc2cccc(Oc3ccccc3)c2)c(CCC(=O)O)c(C=O)c1O
inhibition [1]: 10.2% | pIC50 [2]: 6.44 | inhibition [3]: 23%

Cc1cc(C(=O)O)c(C(=O)O)c(NC(=O)c2ccccc2)n1
inhibition [4]: inactive | inhibition [1]: inactive

CC(=O)c1c(O)c(C)nc(CCc2ccccc2)c1C(=O)O
inhibition [4]: 37.3% | inhibition [1]: inactive | inhibition [3]: 47.9%

CC(C)C[C@H](CN)CC(=O)O [PREGABALIN]
inhibition at 20 µM [6]: 31%

COc1ccccc1CCc1nc(C)c(O)c(C(C)=O)c1C(=O)O
inhibition [4]: 6.3% | inhibition [1]: inactive | inhibition [3]: 11.4%

Cc1nc(CC(c2ccccc2)c2ccccc2)c(C(=O)O)c(C(=O)O)c1O
inhibition [1]: inactive | pIC50 [2]: 6.08 | inhibition [3]: 42%

COc1cccc(CCc2nc(C)c(O)c(C(C)=O)c2C(=O)O)c1
inhibition [4]: 15.8% | inhibition [1]: inactive | inhibition [3]: 29.9%

Cc1nc(Cc2cccc(Oc3ccccc3)c2)c(/C=C/C(=O)O)c(C=O)c1O
inhibition [1]: 15.1% | pIC50 [2]: 7.22 | inhibition at 20 µM [6]: 65% | inhibition [7]: 59.7% | inhibition [8]: 70.8% | inhibition [3]: 18.3% | inhibition [9]: 77.4% | inhibition [10]: 49.2%

Cc1nc(CCc2ccccc2)c(C(=O)O)c(C(=O)O)c1O
inhibition [1]: inactive | pIC50 [2]: 6.10 | pIC50 [5]: 6.19

COc1cccc(CCc2nc(C)c(O)c(C(=O)O)c2C(=O)O)c1
inhibition [4]: 45.5% | inhibition [1]: inactive | inhibition [3]: 52.4%

Cc1nc(/N=N/c2ccc(S(=O)(=O)O)cc2S(=O)(=O)O)c(COP(=O)(O)O)c(C=O)c1O
pIC50 [11]: 7.00

Cc1nc(Cc2ccccc2Oc2ccccc2)c(C(=O)O)c(C(=O)O)c1O
inhibition [1]: inactive | pIC50 [2]: 5.53 | inhibition [3]: 49.6%

Cc1nc(Cc2cccc3ccccc23)c(C(=O)O)c(C(=O)O)c1O
inhibition [1]: inactive | pIC50 [2]: 5.90 | inhibition [3]: 48.7%

Cc1nc(-c2cccc(Oc3ccccc3)c2)c(C(=O)O)c(C(=O)O)c1O
inhibition [1]: inactive | pIC50 [2]: 5.48 | inhibition [3]: 49.7%

COc1ccc(CCc2nc(C)c(O)c(C(C)=O)c2C(=O)O)cc1
inhibition [4]: 42.2% | inhibition [1]: inactive | inhibition [3]: 52%

Cc1nc(Cc2cccc(Oc3ccccc3)c2)c(C(=O)O)c(C(=O)O)c1O
inhibition [1]: inactive | pIC50 [2]: 6.32 | inhibition [3]: 41.8%

CC(=O)c1c(O)c(C)nc(/C=C/c2ccccc2)c1C(=O)O
inhibition [4]: 27.4% | inhibition [1]: inactive | inhibition [3]: 52.4%

Cc1nc(Cc2cccc(Oc3ccccc3)c2)c(CCC(=O)O)c(C(=O)O)c1O
inhibition [1]: inactive | pIC50 [2]: 6.20 | inhibition [3]: 31.7%

Cc1nc(CCc2cccc(Oc3ccccc3)c2)c(C(=O)O)c(C(=O)O)c1O
inhibition [1]: inactive | pIC50 [2]: 6.23 | inhibition [3]: 38.3%

Cc1nc(Cc2cccc(Oc3ccccc3)c2)c2c(c1O)C(O)OC2=O (configuration not stated)
inhibition [1]: 27.1% | pIC50 [2]: 6.19 | inhibition [3]: 45%

Cc1nc(CCc2ccc(C(=O)O)cc2)c(C(=O)O)c(C(=O)O)c1O
inhibition [1]: inactive | pIC50 [2]: 6.34 | pIC50 [5]: 6.57

Cc1nc(Cc2cccc3ccccc23)c2c(c1O)C(O)OC2=O (configuration not stated)
inhibition [1]: 14.8% | pIC50 [2]: 6.07

Cc1nc(COCc2ccccc2)c(C(=O)O)c(C(=O)O)c1O
inhibition [4]: 23.1% | inhibition [1]: inactive

Cc1nc(NC(=O)c2cccc(Oc3ccccc3)c2)c(C(=O)O)c(C(=O)O)c1O
inhibition [1]: inactive | pIC50 [2]: 6.03

Cc1nc(Cc2ccccc2)c(C(=O)O)c(C(=O)O)c1O
inhibition [4]: 31.4% | inhibition [1]: inactive | inhibition [3]: 54.2%
